Test results published in ChEMBL document CHEMBL1144067, “Cancer chemopreventive agents (antitumor-promoters) from Ajuga decumbens” (J Nat Prod, 1999).

How the values were obtained:
Raji [1] = assay: Inhibition of 12-O-tetradecanoylphorbol-13-acetate induced EBV-early antigen activation in human Raji cells at 500 molar ratio relative to control; assay type: cell-based; details: human gammaherpesvirus 4
Summary of the method: (§1)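 Raji cells in RPMI-1640 treated 48 h at 37 °C with n-butyric acid (4 mmol), TPA (32 pmol = 20 ng/mL) and test agent at 10, 100, 500 or 1000 mol ratio/TPA (0.32–32 nmol). EA-positive cells in smears detected by indirect immunofluorescence; induction expressed relative to TPA positive control (100%), n = 3, ±S.D.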

[2] = Cytotoxicity against human Raji cells assessed as cell viability at 1000 molar ratio after 48 hrs; assay type: cell-based; details: read-out: Activity
Summary of the method: (§2)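 Raji cells (EBV genome-carrying, Burkitt's lymphoma-derived) grown in RPMI-1640 and incubated 48 h at 37 °C with 4 mmol n-butyric acid, 32 pmol TPA (20 ng/mL) and test agent at 10–1000 mol ratio/TPA (0.32–32 nmol). Viability given as percentage of Raji cells; n = 3, ±S.D.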

Raji [3] = assay: Inhibition of 12-O-tetradecanoylphorbol-13-acetate induced EBV-early antigen activation in human Raji cells at 1000 molar ratio relative to control; assay type: cell-based; details: human gammaherpesvirus 4; summary of the method: as §1
[4] = Cytotoxicity against human Raji cells assessed as cell viability at 10 molar ratio after 48 hrs; assay type: cell-based; details: read-out: Activity; summary of the method: as §2
[5] = Cytotoxicity against human Raji cells assessed as cell viability at 500 molar ratio after 48 hrs; assay type: cell-based; details: read-out: Activity; summary of the method: as §2
Raji [6] = assay: Inhibition of 12-O-tetradecanoylphorbol-13-acetate induced EBV-early antigen activation in human Raji cells at 100 molar ratio relative to control; assay type: cell-based; details: human gammaherpesvirus 4; summary of the method: as §1
[7] = Cytotoxicity against human Raji cells assessed as cell viability at 100 molar ratio after 48 hrs; assay type: cell-based; details: read-out: Activity; summary of the method: as §2
Raji [8] = assay: Inhibition of 12-O-tetradecanoylphorbol-13-acetate induced EBV-early antigen activation in human Raji cells at 10 molar ratio relative to control; assay type: cell-based; details: human gammaherpesvirus 4; summary of the method: as §1
Mus musculus [9] = assay: Inhibition of DMBA-induced/TPA-promoted carcinogenesis in mouse assessed as number of skin papillomas per mouse at 85 nmol administered twice weekly after 1 week of initiation for 10 weeks; assay type: functional
Summary of the method: (§3)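 Female SPF ICR mice, 6 weeks old, 15 per group, backs shaved; single topical DMBA initiation (100 μg, 390 nmol) in 0.1 mL acetone. From 1 week after, promotion with TPA 1.7 nmol twice weekly, plus 85 nmol test agent. Papilloma incidence and number per mouse monitored weekly for 20 weeks.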

Mus musculus [10] = assay: Inhibition of DMBA-induced/TPA-promoted carcinogenesis in mouse assessed as number of skin papillomas per mouse at 85 nmol administered twice weekly after 1 week of initiation for 20 weeks; assay type: functional; summary of the method: as §3

SMILES	EBV-EA induction remaining (% of TPA control) (Raji [1]) [%]	viability at 48 h, 1000 molar ratio [2] [%]	EBV-EA induction remaining (% of TPA control) (Raji [3]) [%]	viability at 48 h, 10 molar ratio [4] [%]	viability at 48 h, 500 molar ratio [5] [%]	EBV-EA induction remaining (% of TPA control) (Raji [6]) [%]	viability at 48 h, 100 molar ratio [7] [%]	EBV-EA activation relative to TPA control (Raji [8]) [%]	Activity (Mus musculus [9])	Activity (Mus musculus [10])
C/C=C(/C)C(=O)O[C@@H](C[C@@]1(C)[C@H](C)C[C@H](OC(C)=O)[C@]2(COC(C)=O)[C@@H]1[C@H](OC(=O)/C(C)=C\C)CC[C@]21CO1)C1=CC(=O)OC1	47.2	70	18.4	> 80	> 80	71.5	> 80	100		
CC(C)(O)CC[C@@H](O)[C@](C)(O)[C@H]1CC[C@@]2(O)C3=CC(=O)[C@]4(O)C[C@@H](O)[C@@H](O)C[C@]4(C)[C@H]3CC[C@]12C [POLYPODINE B]		70		> 80	> 80		> 80			
C[C@@H]1C(=O)O[C@H](C)[C@H]1CC(=O)[C@](C)(O)[C@H]1CC[C@@]2(O)C3=CC(=O)[C@@H]4C[C@@H](O)[C@@H](O)C[C@]4(C)[C@H]3CC[C@]12C	61.9	60	20.9	> 80	> 80	84.5	> 80	100		
CC1(C)[C@@H](O)CC[C@]2(C)[C@H]3C(=O)C=C4[C@@H]5C[C@@](C)(C(=O)O)CC[C@]5(C)CC[C@@]4(C)[C@]3(C)CC[C@@H]12 [ENOXOLONE]									4	9
C[C@@H]1C(=O)O[C@H](C)[C@H]1C[C@@H](O)[C@](C)(O)[C@H]1CC[C@@]2(O)C3=CC(=O)[C@]4(O)C[C@@H](O)[C@@H](O)C[C@]4(C)[C@H]3CC[C@]12C	51.9	70	0	> 80	> 80	80.2	> 80	100		
C/C=C(/C)C(=O)O[C@@H]1CC[C@]2(CO2)[C@]2(COC(C)=O)[C@@H](OC(C)=O)C[C@@H](C)[C@](C)(C[C@H](OC(C)=O)C3=CC(=O)OC3)[C@@H]12	42.6	60	0	> 80	> 80	73.5	> 80	100		
CC(=O)OC[C@@]12[C@@H](OC(C)=O)C[C@@H](C)[C@](C)(C[C@H](OC(C)=O)C3=CC(=O)OC3)[C@H]1[C@H](OC(C)=O)CC[C@]21CO1 [AJUGAPANTIN A]	54.7	70	10.6	> 80	> 80	79.2	> 80	100		
CC(C)(O)CC[C@@H](O)[C@@](C)(O)[C@H]1CC[C@@]2(O)C3=CC(=O)[C@@H]4C[C@@H](O)[C@@H](O)C[C@]4(C)[C@H]3CC[C@]12C	73.7	70	0	> 80	> 80	90.1	> 80	100		
CC(C)(O)CC[C@@H](O)[C@@](C)(O)[C@H]1CC[C@@]2(O)C3=CC(=O)[C@]4(O)C[C@@H](O)[C@@H](O)C[C@]4(C)[C@H]3CC[C@]12C	23.4		0			65.9		100		
